According to ChEMBL document CHEMBL2157922, “Synthesis and antifungal activity of diverse C-2 pyridinyl and pyridinylvinyl substituted quinolines” (2012):
Converted amounts (≈) assume the structure as drawn.

Legend:
[1] = system: Candida albicans; assay: Antifungal activity against Candida albicans ATCC 10231 after 48 hrs by broth microdilution technique; assay type: functional; details: ATCC 10231, 48 h
Method in brief: (§1)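 Yeasts were tested by CLSI broth microdilution in RPMI-1640 buffered to pH 7.0 with MOPS, with compound from 250 down to 0.98 in DMSO stocks. Trays were held at 30 °C in a moist, dark chamber. MIC100, the lowest concentration giving total visual inhibition against the growth control, was read by eye at 48 h.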

[2] = system: Cryptococcus neoformans; assay: Antifungal activity against Cryptococcus neoformans ATCC 32264 at 31.2 ug/ml after 48 hrs; assay type: functional; details: ATCC 32264, 48 h
Method in brief: (§2)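 C. neoformans was tested by 96-well RPMI-1640 microdilution, with DMSO-matched growth and sterility control wells. Plates were incubated 48 h at 30 °C in a moist, dark chamber and read at OD405. % inhibition = 100 − (CTW − SCW)/(GCW − SCW), in duplicate. For the clinical isolates, MIC80 and MIC50 are the lowest concentrations giving 80% and 50% inhibition.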

[3] = system: Pichia kudriavzevii; assay: Antifungal activity against Candida krusei CCC 117 after 48 hrs by broth microdilution technique; assay type: functional; details: CCC 117, 48 h
[4] = system: Saccharomyces cerevisiae; assay: Antifungal activity against Saccharomyces cerevisiae ATCC 9763 after 48 hrs by broth microdilution technique; assay type: functional; details: ATCC 9763, 48 h; method in brief: as §1
[5] = system: Candida albicans; assay: Antifungal activity against Candida albicans ATCC 10231 at 31.2 ug/ml after 24 hrs; assay type: functional; details: ATCC 10231, 24 h
Method in brief: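 C. albicans was grown in 96-well RPMI-1640 broth microdilution with compound wells diluted from DMSO stocks. Growth wells with matched DMSO and sterility wells were included. After 24 h at 30 °C in a moist, dark chamber, OD405 was read. % inhibition = 100 − (CTW − SCW)/(GCW − SCW) OD, done in duplicate.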

[6] = system: Cryptococcus neoformans; assay: Antifungal activity against Cryptococcus neoformans IM 00319 after 48 hrs by broth microdilution technique; assay type: functional; details: IM 00319, 48 h; method in brief: as §2
[7] = system: Trichophyton mentagrophytes; assay: Antifungal activity against Trichophyton mentagrophytes ATCC 9972 after 48 hrs by broth microdilution technique; assay type: functional; details: ATCC 9972, 48 h
Method in brief: (§3)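 Moulds and dermatophytes were run by CLSI broth microdilution in MOPS-buffered RPMI-1640 at pH 7.0. Aspergillus was incubated at 30 °C and dermatophytes at 28–30 °C, in a moist, dark chamber. MIC100, the lowest concentration with no visible growth, was read visually at a time set by growth of the control fungus.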

[8] = system: Aspergillus fumigatus; assay: Antifungal activity against Aspergillus fumigatus ATCC 26934 after 48 hrs by broth microdilution technique; assay type: functional; details: ATCC 26934, 48 h; method in brief: as §3
[9] = system: Candida tropicalis; assay: Antifungal activity against Candida tropicalis CCC 131 after 48 hrs by broth microdilution technique; assay type: functional; details: CCC 131, 48 h
[10] = system: Cryptococcus neoformans; assay: Antifungal activity against Cryptococcus neoformans IM 972751 after 48 hrs by broth microdilution technique; assay type: functional; details: IM 972751, 48 h; method in brief: as §2
[11] = system: Trichophyton rubrum; assay: Antifungal activity against Trichophyton rubrum CCC 113 after 48 hrs by broth microdilution technique; assay type: functional; details: CCC 113, 48 h
[12] = system: Cryptococcus neoformans; assay: Antifungal activity against Cryptococcus neoformans IM 042074 after 48 hrs by broth microdilution technique; assay type: functional; details: IM 042074, 48 h; method in brief: as §2
[13] = system: Candida albicans; assay: Antifungal activity against Candida albicans CCC 127 after 48 hrs by broth microdilution technique; assay type: functional; details: CCC 127, 48 h
[14] = system: Aspergillus niger; assay: Antifungal activity against Aspergillus niger ATCC 9029 after 48 hrs by broth microdilution technique; assay type: functional; details: ATCC 9029, 48 h; method in brief: as §3
[15] = system: Nannizzia gypsea; assay: Antifungal activity against Microsporum gypseum CCC 115 after 48 hrs by broth microdilution technique; assay type: functional; details: CCC 115, 48 h; method in brief: as §3
[16] = system: Nakaseomyces glabratus; assay: Antifungal activity against Candida glabrata CCC 115 after 48 hrs by broth microdilution technique; assay type: functional; details: CCC 115, 48 h
[17] = system: Candida albicans; assay: Antifungal activity against Candida albicans CCC 130 after 24 hrs by broth microdilution technique; details: CCC 130, 24 h
[18] = system: Cryptococcus neoformans; assay: Antifungal activity against Cryptococcus neoformans ATCC 32264 after 48 hrs by broth microdilution technique; assay type: functional; details: ATCC 32264, 48 h; method in brief: as §1
[19] = system: Candida albicans; assay: Antifungal activity against Candida albicans CCC 130 after 48 hrs by broth microdilution technique; assay type: functional; details: CCC 130, 48 h
[20] = system: Candida albicans; assay: Antifungal activity against Candida albicans CCC 126 after 48 hrs by broth microdilution technique; assay type: functional; details: CCC 126, 48 h
[21] = system: Candida parapsilosis; assay: Antifungal activity against Candida parapsilosis CCC 124 after 48 hrs by broth microdilution technique; assay type: functional; details: Lodderomyces parapsilosis, CCC 124, 48 h
[22] = system: Candida albicans; assay: Antifungal activity against Candida albicans CCC 129 after 48 hrs by broth microdilution technique; assay type: functional; details: CCC 129, 48 h
[23] = system: Aspergillus flavus; assay: Antifungal activity against Aspergillus flavus ATCC 9170 after 48 hrs by broth microdilution technique; assay type: functional; details: ATCC 9170, 48 h; method in brief: as §3
[24] = system: Candida albicans; assay: Antifungal activity against Candida albicans CCC 128 after 48 hrs by broth microdilution technique; assay type: functional; details: CCC 128, 48 h
[25] = system: Cryptococcus neoformans; assay: Antifungal activity against Cryptococcus neoformans IM 983040 after 48 hrs by broth microdilution technique; assay type: functional; details: IM 983040, 48 h; method in brief: as §2
[26] = system: Cryptococcus neoformans; assay: Antifungal activity against Cryptococcus neoformans IM 983036 after 48 hrs by broth microdilution technique; assay type: functional; details: IM 983036, 48 h; method in brief: as §2
[27] = system: Candida albicans; assay: Antifungal activity against Candida albicans CCC 125 after 48 hrs by broth microdilution technique; assay type: functional; details: CCC 125, 48 h
[28] = system: Cryptococcus neoformans; assay: Antifungal activity against Cryptococcus neoformans IM 972724 after 48 hrs by broth microdilution technique; assay type: functional; details: IM 972724, 48 h; method in brief: as §2

What does the source list for `Fc1ccc2nc(/C=C/c3ccccn3)ccc2c1`?
MFC [1]: > 250 mg/L; MIC [1]: 125 mg/L (≈ 499 µM); MIC50 [1]: 15.6 mg/L (≈ 62.3 µM); MIC80 [1]: 31.2 mg/L (≈ 125 µM); inhibition at 31.2 µg/mL [2]: 80%; MIC50 [3]: 15.6 mg/L (≈ 62.3 µM); MIC80 [3]: 31.2 mg/L (≈ 125 µM); MFC [4]: > 250 mg/L; MIC [4]: 250 mg/L (≈ 999 µM); inhibition at 31.2 µg/mL [5]: 80%; MIC50 [6]: 15.6 mg/L (≈ 62.3 µM); MIC80 [6]: 62.5 mg/L (≈ 250 µM); MFC [7]: > 250 mg/L; MIC [7]: 125 mg/L (≈ 499 µM); MFC [8]: > 250 mg/L; MIC [8]: 250 mg/L (≈ 999 µM); MIC50 [9]: 62.5 mg/L (≈ 250 µM); MIC80 [9]: 125 mg/L (≈ 499 µM); MIC50 [10]: 15.6 mg/L (≈ 62.3 µM); MIC80 [10]: 31.2 mg/L (≈ 125 µM); MFC [11]: > 250 mg/L; MIC [11]: 125 mg/L (≈ 499 µM); MIC50 [12]: 15.6 mg/L (≈ 62.3 µM); MIC80 [12]: 62.5 mg/L (≈ 250 µM); MIC50 [13]: 31.2 mg/L (≈ 125 µM); MIC80 [13]: 62.5 mg/L (≈ 250 µM); MIC [14]: > 250 mg/L; MFC [15]: > 250 mg/L; MIC [15]: 125 mg/L (≈ 499 µM); MIC50 [16]: 15.6 mg/L (≈ 62.3 µM); MIC80 [16]: 31.2 mg/L (≈ 125 µM); MIC50 [17]: 15.6 mg/L (≈ 62.3 µM); MFC [18]: > 250 mg/L; MIC [18]: 125 mg/L (≈ 499 µM); MIC50 [18]: 15.6 mg/L (≈ 62.3 µM); MIC80 [18]: 31.2 mg/L (≈ 125 µM); MIC80 [19]: 31.2 mg/L (≈ 125 µM); MIC50 [20]: 62.5 mg/L (≈ 250 µM); MIC80 [20]: 62.5 mg/L (≈ 250 µM); MIC50 [21]: 7.8 mg/L (≈ 31.2 µM); MIC80 [21]: 15.6 mg/L (≈ 62.3 µM); MIC50 [22]: 31.2 mg/L (≈ 125 µM); MIC80 [22]: 62.5 mg/L (≈ 250 µM); MFC [23]: > 250 mg/L; MIC [23]: 250 mg/L (≈ 999 µM); MIC50 [24]: 31.2 mg/L (≈ 125 µM); MIC80 [24]: 62.5 mg/L (≈ 250 µM); MIC50 [25]: 31.2 mg/L (≈ 125 µM); MIC80 [25]: 62.5 mg/L (≈ 250 µM); MIC50 [26]: 31.2 mg/L (≈ 125 µM); MIC80 [26]: 62.5 mg/L (≈ 250 µM); MIC50 [27]: 15.6 mg/L (≈ 62.3 µM); MIC80 [27]: 31.2 mg/L (≈ 125 µM); MIC50 [28]: 31.2 mg/L (≈ 125 µM); MIC80 [28]: 62.5 mg/L (≈ 250 µM)

What does the source list for `Clc1ccc2nc(/C=C/c3ccncc3)ccc2c1`?
MFC [1]: > 250 mg/L; MIC [1]: 125 mg/L (≈ 469 µM); MIC50 [1]: 15.6 mg/L (≈ 58.5 µM); MIC80 [1]: 31.2 mg/L (≈ 117 µM); MIC50 [3]: > 250 mg/L; MIC80 [3]: > 250 mg/L; MFC [4]: > 250 mg/L; MIC [4]: 125 mg/L (≈ 469 µM); inhibition at 31.2 µg/mL [5]: 80%; MIC50 [6]: 31.2 mg/L (≈ 117 µM); MIC80 [6]: 62.5 mg/L (≈ 234 µM); MFC [7]: 125 mg/L (≈ 469 µM); MIC [7]: 62 mg/L (≈ 232 µM); MFC [8]: > 250 mg/L; MIC [8]: 250 mg/L (≈ 937 µM); MIC50 [9]: 31.2 mg/L (≈ 117 µM); MIC80 [9]: 125 mg/L (≈ 469 µM); MIC50 [10]: 15.6 mg/L (≈ 58.5 µM); MIC80 [10]: 31.2 mg/L (≈ 117 µM); MFC [11]: 125 mg/L (≈ 469 µM); MIC [11]: 62 mg/L (≈ 232 µM); MIC50 [12]: 15.6 mg/L (≈ 58.5 µM); MIC80 [12]: 62.5 mg/L (≈ 234 µM); MIC50 [13]: 31.2 mg/L (≈ 117 µM); MIC80 [13]: 62.5 mg/L (≈ 234 µM); MFC [14]: > 250 mg/L; MIC [14]: 250 mg/L (≈ 937 µM); MFC [15]: 125 mg/L (≈ 469 µM); MIC [15]: 62 mg/L (≈ 232 µM); MIC50 [16]: > 250 mg/L; MIC80 [16]: > 250 mg/L; MIC50 [17]: 31.2 mg/L (≈ 117 µM); MFC [18]: 250 mg/L (≈ 937 µM); MIC [18]: 125 mg/L (≈ 469 µM); MIC50 [18]: 15.6 mg/L (≈ 58.5 µM); MIC80 [18]: 31.2 mg/L (≈ 117 µM); MIC80 [19]: 62.5 mg/L (≈ 234 µM); MIC50 [20]: 31.2 mg/L (≈ 117 µM); MIC80 [20]: 62.5 mg/L (≈ 234 µM); MIC50 [21]: > 250 mg/L; MIC80 [21]: > 250 mg/L; MIC50 [22]: 31.2 mg/L (≈ 117 µM); MIC80 [22]: 62.5 mg/L (≈ 234 µM); MFC [23]: > 250 mg/L; MIC [23]: 250 mg/L (≈ 937 µM); MIC50 [24]: 62.5 mg/L (≈ 234 µM); MIC80 [24]: 125 mg/L (≈ 469 µM); MIC50 [25]: 15.6 mg/L (≈ 58.5 µM); MIC80 [25]: 62.5 mg/L (≈ 234 µM); MIC50 [26]: 7.8 mg/L (≈ 29.2 µM); MIC80 [26]: 62.5 mg/L (≈ 234 µM); MIC50 [27]: 31.2 mg/L (≈ 117 µM); MIC80 [27]: 125 mg/L (≈ 469 µM); MIC50 [28]: 31.2 mg/L (≈ 117 µM); MIC80 [28]: 62.5 mg/L (≈ 234 µM)
